Results collected from several papers.
Target: Phosphatidylinositol 3-kinase C2 domain-containing subunit gamma (PIK3C2G, Homo sapiens, UniProt O75747)
Residues used in one study (O75747 1-1486): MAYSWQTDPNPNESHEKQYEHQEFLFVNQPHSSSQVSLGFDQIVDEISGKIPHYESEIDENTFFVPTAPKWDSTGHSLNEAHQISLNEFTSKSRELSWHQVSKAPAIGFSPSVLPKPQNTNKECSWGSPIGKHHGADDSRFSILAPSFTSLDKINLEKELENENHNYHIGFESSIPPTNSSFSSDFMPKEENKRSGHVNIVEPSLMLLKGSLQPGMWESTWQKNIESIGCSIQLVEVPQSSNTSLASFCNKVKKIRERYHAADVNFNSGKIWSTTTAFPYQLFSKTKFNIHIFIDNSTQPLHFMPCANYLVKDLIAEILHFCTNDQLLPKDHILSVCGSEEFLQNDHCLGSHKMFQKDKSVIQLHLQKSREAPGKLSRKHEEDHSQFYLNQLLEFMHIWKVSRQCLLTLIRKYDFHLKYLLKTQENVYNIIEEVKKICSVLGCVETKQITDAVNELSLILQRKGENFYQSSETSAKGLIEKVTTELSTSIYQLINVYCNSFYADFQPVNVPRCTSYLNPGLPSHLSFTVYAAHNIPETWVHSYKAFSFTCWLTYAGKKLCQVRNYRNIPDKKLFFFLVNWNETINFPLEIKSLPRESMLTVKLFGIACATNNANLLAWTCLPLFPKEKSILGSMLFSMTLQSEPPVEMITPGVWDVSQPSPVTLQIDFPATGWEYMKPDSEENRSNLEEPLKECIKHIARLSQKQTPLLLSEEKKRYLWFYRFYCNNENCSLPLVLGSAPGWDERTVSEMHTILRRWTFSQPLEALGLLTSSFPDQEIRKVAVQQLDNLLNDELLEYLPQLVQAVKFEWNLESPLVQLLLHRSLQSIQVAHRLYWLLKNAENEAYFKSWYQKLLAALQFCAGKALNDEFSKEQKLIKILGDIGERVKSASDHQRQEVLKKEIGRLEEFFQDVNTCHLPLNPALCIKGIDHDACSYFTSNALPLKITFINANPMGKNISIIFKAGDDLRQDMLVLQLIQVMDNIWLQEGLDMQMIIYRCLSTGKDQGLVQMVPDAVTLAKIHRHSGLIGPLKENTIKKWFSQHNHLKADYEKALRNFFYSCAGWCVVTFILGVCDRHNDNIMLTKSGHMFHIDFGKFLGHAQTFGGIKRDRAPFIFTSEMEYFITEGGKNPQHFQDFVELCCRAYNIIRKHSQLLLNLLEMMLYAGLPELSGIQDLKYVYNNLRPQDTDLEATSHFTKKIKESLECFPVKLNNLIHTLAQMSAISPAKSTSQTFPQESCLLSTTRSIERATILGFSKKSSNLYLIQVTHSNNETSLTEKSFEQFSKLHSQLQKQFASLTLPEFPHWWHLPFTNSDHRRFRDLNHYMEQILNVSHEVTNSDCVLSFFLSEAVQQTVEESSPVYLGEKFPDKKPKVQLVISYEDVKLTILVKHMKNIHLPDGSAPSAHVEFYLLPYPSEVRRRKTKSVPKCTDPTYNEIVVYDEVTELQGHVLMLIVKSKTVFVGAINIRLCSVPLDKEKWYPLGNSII

FC(F)(F)Oc1cccc(-c2cnc3ccc(-c4ccncc4)nn23)c1
remaining binding (cell-free assay, competition with immobilised ligand; 5 µM): 34%

Cc1nc(C2CCN(C(=O)c3ccc(OC(F)(F)F)cc3N)CC2)c2ncc(N3CCN(C)CC3)cc2n1
remaining binding (cell-free assay, competition with immobilised ligand; 1 µM): 100%

CN(C)c1nccc(-c2cnc3ncccn23)n1
remaining binding (binding; 1 µM): 51%

CCS(=O)(=O)c1cc2cc(C[C@](O)(CC(C)(C)c3ccc(F)cc3C(N)=O)C(F)(F)F)[nH]c2cn1
remaining binding (cell-free assay, competition with immobilised ligand; 1 µM): 100%

O=C(NCCCN1CCOCC1)c1ccc(Nc2nccc(-c3cc4ccccc4s3)n2)cc1
remaining binding (binding, competition with immobilised ligand; 1 µM): 68%

CNC(=O)[C@@H]1CC[C@@H](n2c(-c3ccc4cnccc4c3)nc3ccc(C(=O)NCc4cccc(C(N)=O)c4)cc32)C1
remaining binding (binding, competition with immobilised ligand; 1 µM): 100%

O=C(c1ccc(Nc2nccc(-c3cc4ccccc4s3)n2)cc1)N1CCC(N2CCCC2)CC1
remaining binding (binding, competition with immobilised ligand; 1 µM): 100%

O=C(NCC1CCOCC1)c1n[nH]cc1NC(=O)c1c(F)cccc1F
remaining binding (binding, competition with immobilised ligand; 1 µM): 100%

C[C@@H](c1cccc(C#N)c1)n1cc(Cl)cc(C(N)=O)c1=N
remaining binding (cell-free assay, competition with immobilised ligand; 1 µM): 84%

C=CC(=O)N1CCC(C(=O)NCC(=O)N2CCN(c3nc(-c4cnc(N)nc4C(F)F)nc(N4CCOCC4)n3)CC2)CC1
remaining binding (binding, competition with immobilised ligand; 1 µM): 16%

CN(CCCC(F)(F)F)c1nccc(-c2cnn3ncccc23)n1
remaining binding (binding; 1 µM): 100%

CCCOc1ccc([C@@H]2[C@@H](C(=O)O)[C@H](c3ccc4c(c3)OCO4)CN2CC(=O)Nc2c(CC)cccc2CC)cc1
remaining binding (cell-free assay, competition with immobilised ligand; 1 µM): 78%

C[C@H]1CCN(c2nccc(-c3cnn4ncccc34)n2)C1
remaining binding (binding; 1 µM): 79%

c1cncc(-c2cccc(Nc3nccc(NC4CCCCC4)n3)c2)c1
remaining binding (binding, competition with immobilised ligand; 10 µM): 51%

CC1=C(C#N)C(c2ccc3c(c2)c(NC(=O)c2ccccc2C)nn3C)C(C#N)=C(C)N1
remaining binding (cell-free assay, competition with immobilised ligand; 1 µM): 61%

COc1ccnn2ncc(-c3ccnc(N(C)C)n3)c12
remaining binding (binding; 1 µM): 93%

CCN1CCN(Cc2ccc(C(=O)Nc3ccc(C)c(Oc4ccc5c(c4)CC(=O)N5)c3)cc2C(F)(F)F)CC1
remaining binding (binding, competition with immobilised ligand; 1 µM): 100%

COc1cnc(Nc2cccc(S(N)(=O)=O)c2)nc1N1CCN(c2ccccc2)CC1
remaining binding (binding, competition with immobilised ligand; 1 µM): 79%

CNC(=O)c1ccc(Nc2ncc(C(F)(F)F)c(NCc3nccnc3N(C)S(C)(=O)=O)n2)cc1
remaining binding (cell-free assay, competition with immobilised ligand; 0.1 µM): 92%

O=C(c1ccc(Nc2ncc(Cl)c(-c3ccc(Cl)s3)n2)cc1)N1CCC(N2CCCC2)CC1
remaining binding (binding, competition with immobilised ligand; 1 µM): 100%

N[C@H]1CCN(c2nccc(-c3cnn4ncccc34)n2)C1
remaining binding (binding; 1 µM): 100%
